In brackets after ≈: the same amount, converted by molar mass.
Columns and labels:
[1] = test system: Plasmodium falciparum; experiment: Antimalarial activity against multidrug-resistant Plasmodium falciparum K1 by [3H]hypoxanthine uptake; assay type: functional, organism-based
Outline: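 Multidrug-resistant P. falciparum K1 tested in vitro by microculture radioisotope technique. IC50 is the concentration giving 50% reduction of parasite growth, measured as [3H]-hypoxanthine uptake, reported in µg/mL.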

[2] = test system: Mycobacterium tuberculosis; experiment: Antitubercular activity against Mycobacterium tuberculosis H37Ra by microplate Alamar blue assay; assay type: functional
Outline: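 Growth inhibition of M. tuberculosis H37Ra measured by Microplate Alamar Blue Assay; activity reported as MIC in µg/mL.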

[3] = Cytotoxicity against human BC1 cells by SRB assay; assay type: functional, cell-based
Outline: (§1)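 Purified compounds tested for cytotoxicity by a colorimetric method on human epidermoid carcinoma KB, human breast cancer BC-1 and African monkey kidney fibroblast Vero cells. Values are IC50 in µg/mL. Ellipticine served as the standard for KB and BC-1.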

[4] = test system: Vero; experiment: Cytotoxicity against african green monkey Vero cells by SRB assay; assay type: cell-based; conditions: Chlorocebus sabaeus; outline: as §1
[5] = test system: KB; experiment: Cytotoxicity against human KB cells by SRB assay; assay type: functional, cell-based; outline: as §1

C[C@@H]1CC[C@H]2[C@@H](C)C(=O)O[C@@H]3O[C@@]4(C)CC[C@@H]1[C@]32OO4 [ARTEMISININ]
IC50 [1]: 0.0011 mg/L (≈ 0.0039 µM)

C[C@@H]1CC(O)=C2C(=O)c3c(O)ccc(-c4ccc(O)c5c4O[C@@]4(CO)C(=C(O)C[C@@H](C)[C@H]4O)C5=O)c3O[C@]2(CO)[C@@H]1O [DEACETYLPHOMOXANTHONE A]
MIC [2]: > 200 mg/L | IC50 [1]: > 20 mg/L | IC50 [3]: > 20 mg/L | IC50 [4]: > 50 mg/L | IC50 [5]: > 20 mg/L

Cc1c2ccncc2c(C)c2c1[nH]c1ccccc12 [ELLIPTECINE]
IC50 [3]: 0.6 mg/L (≈ 2.44 µM) | IC50 [5]: 0.46 mg/L (≈ 1.87 µM)

NNC(=O)c1ccncc1 [ISONIAZID]
MIC [2]: 0.05 mg/L (≈ 0.365 µM)

NC[C@H]1O[C@H](O[C@H]2[C@H](O)[C@@H](O[C@H]3O[C@H](CO)[C@@H](O)[C@H](N)[C@H]3O)[C@H](N)C[C@@H]2N)[C@H](O)[C@@H](O)[C@@H]1O.O=S(=O)(O)O [KANAMYCIN SULFATE]
MIC [2]: 2.5 mg/L

CC(=O)OC[C@]12Oc3c(-c4ccc(O)c5c4O[C@@]4(COC(C)=O)C(=C(O)C[C@@H](C)[C@H]4OC(C)=O)C5=O)ccc(O)c3C(=O)C1=C(O)C[C@@H](C)[C@H]2OC(C)=O [PHOMOXANTHONE A]
MIC [2]: 0.5 mg/L (≈ 0.666 µM) | IC50 [1]: 0.11 mg/L (≈ 0.147 µM) | IC50 [3]: 0.51 mg/L (≈ 0.679 µM) | IC50 [4]: 1.4 mg/L (≈ 1.86 µM) | IC50 [5]: 0.99 mg/L (≈ 1.32 µM)

CC(=O)OC[C@]12Oc3ccc(-c4ccc(O)c5c4O[C@@]4(COC(C)=O)C(=C(O)C[C@@H](C)[C@H]4OC(C)=O)C5=O)c(O)c3C(=O)C1=C(O)C[C@@H](C)[C@H]2OC(C)=O [PHOMOXANTHONE B]
MIC [2]: 6.25 mg/L (≈ 8.33 µM) | IC50 [1]: 0.33 mg/L (≈ 0.44 µM) | IC50 [3]: 0.7 mg/L (≈ 0.932 µM) | IC50 [4]: 1.8 mg/L (≈ 2.4 µM) | IC50 [5]: 4.1 mg/L (≈ 5.46 µM)

Source: ChEMBL document CHEMBL1155742, “Phomoxanthones A and B, novel xanthone dimers from the endophytic fungus Phomopsis species” (J Nat Prod, 2001)
